GASC1 inh – inhibitors of GASC-1 (KDM4C) histone demethylase, primary screen, biochemical, single concentration HTS; Lysine-specific demethylase 4C (Homo sapiens), Q9H3R0; GST-KDM4C 2-372, H3K9me3 peptide, LANCE TR-FRET; inhibition, % at 12.5 µM; 96,000 tested, 0.15% active; AID 720574, 2013;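 active = mean replicate inhibition above about 25%, with at least 55% of replicates also reaching it, limit read from the data, passing the limit was not always enough; inconclusive = only one of those two conditions met; inactive = neither condition met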
Target sequence (Q9H3R0 2-372 limits assumed): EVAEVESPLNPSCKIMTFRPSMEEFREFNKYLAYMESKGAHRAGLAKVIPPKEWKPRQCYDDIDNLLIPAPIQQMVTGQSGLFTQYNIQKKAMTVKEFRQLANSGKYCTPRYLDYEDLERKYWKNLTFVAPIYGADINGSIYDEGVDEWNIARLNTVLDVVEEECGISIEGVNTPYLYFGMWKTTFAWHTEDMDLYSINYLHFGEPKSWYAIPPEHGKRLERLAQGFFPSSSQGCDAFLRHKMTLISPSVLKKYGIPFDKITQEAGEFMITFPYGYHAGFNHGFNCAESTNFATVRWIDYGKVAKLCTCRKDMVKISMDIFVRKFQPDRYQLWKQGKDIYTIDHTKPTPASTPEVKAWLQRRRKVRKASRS
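System: N-terminal GST-fused human GASC-1 (KDM4C) fragment, residues 2-372; amount: enzyme final amount 10 nM; incubation: reaction 30 min RT, detection step 1 h RT; medium: HEPES buffer, pH 7.5, plus ascorbate; technique: LANCE TR-FRET, Eu antibody, ULight-streptavidin, EDTA, ex 340 nm, em 618/671 nm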
Pf Dd2 growth – P. falciparum Dd2 growth inhibitors, primary screen, SYBR Green fluorescence, single dose replicates | 72 h; stronger effect = lower value | activity change, % at 10 µM | 94,000 tested, 2.3% active | AID 1159554, 2015; in the data active = activity change below about -80%; inconclusive = no clear call, values can overlap the other calls
T cruzi growth-1 – T. cruzi intracellular proliferation inhibitors, primary screen, cell-based, beta-gal Tulahuen parasites, NIH3T3 host, luminescence; AID 624255, 2012; 77,000 tested, 5.9% active; inhibition, % at 8.34 µM; T. cruzi beta-gal in NIH3T3, GalScreen luminescence, 90 h;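 active = mean inhibition above about 93%, with at least 55% of replicates each passing it, limit read from the data, passing the limit was not always enough; inconclusive = only one of those two conditions holds; inactive = neither condition holds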
IDH1 R132H inh – inhibitors of IDH1 R132H reductase, primary screen, biochemical, plate reader, single point. Isocitrate dehydrogenase [NADP] cytoplasmic (Homo sapiens), O75874. inhibition, % at 10 µM. 70,000 tested, 0.18% active. AID 624101, 2012. diaphorase/resazurin fluorescence, 60 min; in the data active = inhibition above about 34%; inconclusive = no clear call, values can overlap the other calls; inactive = below about 11%;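 note: 0% = DMSO and 100% = no enzyme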
T cruzi growth-2 – T. cruzi intracellular proliferation inhibitors, confirmation, cell-based, NIH3T3 host, beta-gal parasite, luminescence, cherry-pick | shares compounds with T cruzi growth-1 | T. cruzi beta-gal in NIH3T3, GalScreen luminescence, 90 h | inhibition, % at 8.35 µM | 5,600 tested, 72% active | AID 651739, 2012;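 active = mean replicate inhibition above about 95% and at least 55% of replicates individually reaching it, limit read from the data; inconclusive = only one of the two criteria is met; inactive = neither criterion is met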
T cruzi growth-3 – inhibitors of intracellular T. cruzi replication, confirmation, NIH3T3 host cells, beta-gal parasites, cherry-pick, set 2 | inhibition, % at 2.09 µM | T. cruzi beta-gal in NIH3T3, GalScreen luminescence, 90 h | shares compounds with T cruzi growth-1 | 5,600 tested, 21% active;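 active = mean inhibition above about 95%, with at least 55% of replicates also reaching it, limit read from the data; inconclusive = meets just one of the two conditions; inactive = meets neither condition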;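 note: plate controls were neutral control median for no effect and positive control median for full effect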
NIH3T3 tox – cytotoxicity in mouse NIH/3T3 fibroblasts, confirmation, cytotoxicity control for T. cruzi proliferation inhibitor project, cell-based, cherry-pick, single point | NIH/3T3 viability, CellTiter-Glo ATP luminescence, 90 h | cytotoxicity (signal decrease), % at 8.35 µM | 5,600 tested, 14% active | shares compounds with T cruzi growth-1 | AID 651742, 2012;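 active = mean signal decrease across replicates above about 35% based on untreated-well scatter, with enough replicates individually passing, limit read from the data; inconclusive = no rule stated though some were filed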;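 note: 0% = median of neutral control wells and 100% = median of positive control wells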
3T3 cytotox 2 – NIH/3T3 fibroblast cytotoxicity, confirmation, cytotoxicity control, cell-based, cherry-pick, single point, set 2; shares compounds with T cruzi growth-1; 5,600 tested, 56% active; NIH/3T3 viability, CellTiter-Glo ATP luminescence, 90 h; inhibition, % at 24.9 µM;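 active = mean loss of cell viability signal at or above a set limit, and enough replicates individually reaching it; inconclusive = meets only the mean limit or only the replicate share; inactive = meets neither condition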;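 note: 0% = median of neutral control wells and 100% = median of positive control wells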
* marks the source's active call; other numbers are inactive results; ? = inconclusive; · = no result given. Most compounds without a hit are left out; they make up all but 5.9% or so of the library.

SMILES | GASC1 inh | Pf Dd2 growth | T cruzi growth-1 | IDH1 R132H inh | T cruzi growth-2 | T cruzi growth-3 | NIH3T3 tox | 3T3 cytotox 2
C[C@H](CO)N1C[C@H](C)[C@H](CN(C)S(=O)(=O)c2ccc(F)cc2)Oc2ncc(C#Cc3ccc(C(F)(F)F)cc3)cc2C1=O | -4 | -49 | 112* | -1 | 105* | 103* | 26 | 35*
CC(C)CC#Cc1ccc2c(c1)O[C@@H](CN(C)C(=O)Nc1ccccc1)[C@@H](C)CN([C@H](C)CO)S2(=O)=O | -3 | -69 | 129* | 0 | 102* | 72 | 24 | 95*
COc1ccc(NC(=O)CCCN2C(=O)c3ccccc3C2=O)c(OC)c1 | · | · | · | 0 | · | · | · | ·
C[C@@H]1CN([C@H](C)CO)C(=O)c2cc(C#Cc3ccccc3)cnc2O[C@@H]1CN(C)C(=O)c1ccccc1F | 0 | -59 | -97 | · | · | · | · | ·
COC(=O)CCCCCCC(=O)N/N=C/c1ccc(OC)c(Br)c1 | · | · | · | -1 | · | · | · | ·
C[C@@H]1CN([C@@H](C)CO)S(=O)(=O)c2ccc(/C=C/c3ccccc3)cc2O[C@@H]1CN(C)Cc1cccnc1 | -1 | -37 | 88* | 0 | 91 | 87 | 70* | 94*
CO[C@@H](CN(C)S(=O)(=O)c1cccc(Cl)c1)[C@@H](C)CN([C@H](C)CO)S(=O)(=O)c1cccc(Cl)c1 | -2 | -22 | 91 | 0 | · | · | · | ·
COc1ccc(-c2ccc3c(c2)[C@@H]2[C@@H](CCN2S(=O)(=O)C2=NC(C)C=N2)[C@@H](CO)N3C)cc1 (stereo not given in full) | 3 | -18 | ? | · | 103* | 80 | -17 | -1
CN1c2ccc(-c3cccc(C#N)c3)cc2[C@@H]2[C@@H](CCN2S(=O)(=O)c2ccccc2)[C@H]1CO | 1 | -5 | 97* | · | 98* | 109* | 52* | 76*
C[C@H](CO)N1C[C@H](C)[C@H](CN(C)C(=O)c2cccc(F)c2)Oc2ncc(/C=C/c3ccccc3)cc2C1=O | -4 | -70 | 107* | -4 | 107* | 46 | 27 | 67*
COc1ccccc1-c1ccc2c(c1)O[C@@H](CN(C)S(=O)(=O)c1ccc(C)cc1)[C@H](C)CN([C@H](C)CO)S2(=O)=O | -2 | -84* | 127* | 0 | 105* | 103* | 30 | 45*
COc1ccc(S(=O)(=O)N2CCCCN3[C@H](CO)[C@H](c4ccc(C#CC5CC5)cc4)[C@H]3C2)cc1 | 1 | -38 | 100* | · | 106* | 111* | 54* | 105*
C[C@@H]1CCCCO[C@H](CN(C)S(=O)(=O)c2ccccc2)[C@H](C)CN([C@@H](C)CO)C(=O)c2cc(NC(=O)Nc3ccc(F)cc3)ccc2O1 | -3 | -72 | 105* | · | 109* | 66 | -25 | 24
Cc1ccc(S(=O)(=O)N(C)C[C@@H]2OCCCC[C@H](C)Oc3ccc(NS(=O)(=O)c4ccc(F)cc4)cc3C(=O)N([C@H](C)CO)C[C@H]2C)cc1 | -1 | -76 | 107* | 1 | 107* | 91 | 1 | 55*
N#C[C@H]1N[C@H](CO)[C@H]1c1ccc(C#Cc2ccc(F)cc2)cc1 | -3 | -1 | 101* | · | 101* | 76 | 13 | 19
Cc1ccccc1-c1ccc2c(c1)O[C@H](CN(C)Cc1ccncc1)[C@H](C)CN([C@H](C)CO)S2(=O)=O | 2 | -44 | 89 | 17 | · | · | · | ·
NCCNc1ccc([N+](=O)[O-])c(NCCO)c1 | · | · | · | 0 | · | · | · | ·
COCC#Cc1ccc([C@H]2[C@H]3CN(C(=O)CN(C)C)CCCCN3[C@H]2CO)cc1 | 2 | 6 | 21 | · | · | · | · | ·
C[C@H](CO)N1C[C@H](C)[C@H](CN(C)S(=O)(=O)c2cccc(F)c2)Oc2ncc(C#Cc3ccc(F)cc3)cc2C1=O | -3 | -68 | 80 | 1 | · | · | · | ·
CCCC#Cc1ccc2c(c1)O[C@@H](CN(C)C(=O)Nc1ccc(OC)cc1)[C@H](C)CN([C@@H](C)CO)S2(=O)=O | 1 | -43 | 92 | · | · | · | · | ·
C[C@@H]1CN([C@@H](C)CO)C(=O)c2cc(NS(=O)(=O)c3ccc(Cl)cc3)ccc2O[C@@H]1CN(C)Cc1ccc(-c2ccccc2)cc1 | -3 | 20 | ? | 1 | ? | 58 | 82* | 103*
C[C@H]1CN([C@@H](C)CO)S(=O)(=O)c2ccc(C#CC3CC3)cc2O[C@@H]1CN(C)Cc1cccc(F)c1 | 1 | -23 | · | -2 | · | · | · | ·
COc1ccccc1OCC(=O)Nc1c[nH]c(=O)[nH]c1=O | · | · | · | -1 | · | · | · | ·
C[C@@H]1CN([C@H](C)CO)C(=O)CCCn2nncc2CO[C@H]1CN(C)Cc1ccc(C(=O)Nc2ccccc2N)cc1 | -1 | -21 | 109* | · | 101* | 93 | 13 | 31*
Cc1ccc(S(=O)(=O)N(C)C[C@H]2OCc3ccccc3-c3c(n(C)c4ccccc34)C(=O)N([C@H](C)CO)C[C@H]2C)cc1 | 1 | -8 | 62 | -2 | · | · | · | ·
N#Cc1cccc(-c2ccc3c(c2)[C@H]2[C@H](CCN2S(=O)(=O)c2cccc(F)c2)[C@H](CO)N3)c1 | -6 | 42 | 103* | · | 99* | 27 | 10 | ?
COc1ccc(C#Cc2ccc3c(c2)O[C@H](CN(C)S(=O)(=O)c2ccccc2F)[C@H](C)CN([C@@H](C)CO)S3(=O)=O)cc1 | -7 | -69 | · | 0 | · | · | · | ·
Cc1ccc(NC(=O)CC2NC3CCCCC3NC2=O)cc1Cl (stereo not given) | · | · | · | 0 | · | · | · | ·
COc1cccc(S(=O)(=O)Nc2ccc3c(c2)[C@H]2C[C@H](CC(=O)NCc4ccc(Cl)cc4)O[C@@H](CO)[C@H]2O3)c1 | -6 | -3 | 146* | -1 | 108* | 36 | -2 | 8
CC(C)CC#Cc1ccc2c(c1)O[C@@H](CN(C)Cc1ccccc1)[C@H](C)CN([C@H](C)CO)S2(=O)=O | 2 | 16 | 9 | 0 | · | · | · | ·

Compound activity from PubChem.
